What is called inhibition is how much of the control response was suppressed.

For the assay, the target named is Tubulin (Homo sapiens) (UniProt P68371+Q9H4B7+P0DPH7+P68366+Q13509+Q71U36+P04350+Q3ZCM7+P07437+P68363+Q9BQE3+Q6PEY2+Q13885+Q9BVA1+Q9BUF5). Briefly: Inhibition of [3H]colchicine binding to tubulin (unknown origin) at 1 uM incubated for 10 mins relative to control. Format: protein-complex assay. The method, boiled down:
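Tubulin at 1.0 μM mixed with 5.0 μM [3H]colchicine and inhibitor at 1.0 μM, incubated 10 min at 37 °C.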

`COc1cc(C(=O)c2cn(-c3ccccn3)cc2-c2ccco2)cc(OC)c1OC`: the inhibition came to 66%.
On to `COc1cc(C(=O)c2cn(-c3ccccn3)cc2-c2ccccc2)cc(OC)c1OC`, for which the inhibition is 69%.

Source of the values: ChEMBL document CHEMBL5236592, “Induction of Ferroptosis in Glioblastoma and Ovarian Cancers by a New Pyrrole Tubulin Assembly Inhibitor” (J Med Chem, 2022).
